# Compound activity as filed in PubChem BioAssay.
# OX1R antag-1 = antagonists of human orexin 1 receptor (OX1R) | inhibition, % at 6.6 µM | O43613 | AID 485270 | 330,000 compounds, 1.8% hits | OX1R-expressing cells, FRET antagonist read-out; in the data active = inhibition mostly above about 38%, no sharp cut-off; inactive = mostly below about 40%;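 note: 0% = agonist challenge alone and 100% = reference antagonist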
# Target sequence (O43613 whole entry, looked up): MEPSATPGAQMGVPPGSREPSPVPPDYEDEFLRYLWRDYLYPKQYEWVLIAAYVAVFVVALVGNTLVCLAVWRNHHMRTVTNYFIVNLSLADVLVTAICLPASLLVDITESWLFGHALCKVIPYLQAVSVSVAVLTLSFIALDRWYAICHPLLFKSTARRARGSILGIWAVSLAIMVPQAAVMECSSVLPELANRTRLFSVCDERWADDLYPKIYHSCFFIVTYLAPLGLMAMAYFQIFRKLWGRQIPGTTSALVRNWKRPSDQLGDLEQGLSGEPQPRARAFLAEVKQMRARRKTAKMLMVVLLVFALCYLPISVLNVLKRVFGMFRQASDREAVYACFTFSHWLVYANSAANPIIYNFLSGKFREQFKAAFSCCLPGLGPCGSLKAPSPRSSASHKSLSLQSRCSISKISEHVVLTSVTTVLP
# OX1R antag-2 = blocks the human orexin 1 receptor; inhibition, % at 5 µM; 330,000 compounds, 0.43% hits; CHO/OX1R cells, Fluo-8 calcium fluorescence, orexin A; O43613;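 active = inhibition above its plate's threshold, mean inhibition of all tested compounds on the plate plus 3 SD, cut at about 37% in these data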;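 note: 0% = orexin A challenge wells and 100% = SB-334867-A antagonist wells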
# TAAR1 ag = human TAAR1 agonism; AID 624467; activation, % at 3 µM; 360,000 compounds, 0.99% hits; CHO RD-HGA16 TAAR1, Fluo-8 calcium fluorescence; vehicle wells 0%, saturating PEA agonist 100%;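 active = activation above the mean activation of all test compounds in the run plus 3 SD, cut at about 38% in these data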
#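 Test system: RD-HGA16 (CHO) cells co-expressing Gα16 and hTAAR1 | Doses: Single dose, 3 µM | Schedule: 17-24 h seeding, 75 min 37 °C dye, 30 min RT | Evaluation: % activation from peak over basal fluorescence ratio, DMSO-to-PEA scaled | Technique: Kinetic Fluo-8 calcium fluorescence | Benchmarks: Low control DMSO, high control PEA (EC100)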
# GalR3 antagonist = human GalR3 antagonism; 360,000 compounds, 0.44% hits; inhibition, % at 3 µM; HEK293 GalR3-CNG cAMP membrane potential fluorescence; galR3 body fused to GalR1 C-terminus; O60755; AID 651719;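 active = inhibition above the screen-wide average plus 3 SD, cut at about 13% in these data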;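 note: forskolin and galanin both at EC90 stimulate the cells; cAMP rise reported by CNG channel membrane potential dye signal; 0% = forskolin plus galanin with DMSO and 100% = forskolin alone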
# Target sequence (O60755 1-299 limits assumed): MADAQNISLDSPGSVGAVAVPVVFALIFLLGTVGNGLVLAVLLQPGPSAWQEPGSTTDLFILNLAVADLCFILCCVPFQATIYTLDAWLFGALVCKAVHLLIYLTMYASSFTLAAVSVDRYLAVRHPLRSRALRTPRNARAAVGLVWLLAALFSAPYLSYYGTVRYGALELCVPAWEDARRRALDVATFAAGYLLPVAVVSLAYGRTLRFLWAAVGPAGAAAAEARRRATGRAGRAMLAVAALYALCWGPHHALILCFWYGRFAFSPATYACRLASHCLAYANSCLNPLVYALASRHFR
# CHO parental Ca = counter-screen for OX1R antagonists: effect in parental CHO cells | 330,000 compounds, 0.63% hits | inhibition, % at 5.6 µM | parental CHO-K1, ATP-induced calcium, Fluo-8 fluorescence | AID 463079;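 active = inhibition above that plate's mean sample inhibition plus 3 SD, cut at about 26% in these data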;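 note: 0% = ATP-challenged DMSO wells and 100% = DMSO wells without ATP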
#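 Test system: parental CHO cells; detection: calcium-sensitive Fluo-8 fluorescence; evaluation: percent inhibition of calcium signal; also added: ATP as calcium-mobilizing challenge; repeats: one well per compound; control set: ATP-challenged DMSO wells low, unchallenged DMSO wells high; compound: single nominal dose of 5.6 µM per compound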
# TAAR1 antagonist = human TAAR1 antagonism; inhibition, % at 3 µM; Q96RJ0; 360,000 compounds, 1.5% hits; CHO RD-HGA16 TAAR1, Fluo-8 calcium fluorescence, antagonist;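 active = inhibition above a per-plate cutoff, the mean inhibition of test compounds on that plate plus 3 SD, cut at about 49% in these data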;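 note: 0% = DMSO plus EC80 beta-PEA response and 100% = DMSO alone without agonist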
#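 Assay system: RD-HGA16 CHO cells with stable hTAAR1 and Gα16 / Reagent: EC80 β-phenethylamine stimulus / Doses: 3 µM, single point / Timing: dye loading 75 min at 37 °C, then 30 min room temperature / Measured by: Fluo-8 intracellular calcium dye fluorescence, real-time kinetic reads / Controls: vehicle wells and EC80 agonist wells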
# Starred values were filed as active, the others as inactive; nt = no result shown. Sampled rows, rich in hits. Any-hit rate of the full collection: about 4.2%.
SMILES,OX1R antag-1,OX1R antag-2,TAAR1 ag,GalR3 antagonist,CHO parental Ca,TAAR1 antagonist
CCOC(=O)C(NC(=O)CC)(Nc1ccccc1)C(F)(F)F (stereo unspecified),9.3,-7.6,2.1,-3.2,-13.9,-35.1
Cc1c(C(=O)Nc2ccc3c(c2)OCO3)oc2ccccc12,72.9*,-1.0,-5.0,-2.1,-22.2,-4.7
COc1ccc(OC)c(/C=N\NC(=O)c2cc3c(ccc4ccccc43)o2)c1,73.4*,16.7,2.9,3.8,-11.5,27.2
Cc1cc(N2CCCC2)ccc1/C=C1\NC(=S)N(C)C1=O,31.1,47.9*,51.4*,-2.5,40.9*,32.3
Cc1ccccc1S(=O)(=O)NC(=O)C1(C)CCN1C(=O)COc1ccc(Cl)cc1 (stereo unspecified),nt,nt,2.2,1.8,nt,-8.9
CC1=Nc2ccccc2/C1=C/c1c(N)n2c(S(=O)(=O)C(C)C)nsc2nc1=O,9.1,-18.1,2.1,0.4,-5.6,6.2
CSc1nc(C(=O)N2CCc3c([nH]c4ccccc34)C2c2ccccn2)cs1 (stereo unspecified),9.5,-17.4,1.3,-4.8,-23.3,22.5
Cc1ccc(NC(=O)CN2C(=O)C3CC=CCC3C2=O)cc1S(=O)(=O)N1CCOCC1 (stereo unspecified),18.5,-19.6,2.7,2.4,-10.2,-25.4
Nc1nc(N)c2nc(CNc3ccc(C(=O)NC(CCC(=O)O)C(=O)O)cc3)cnc2n1 (stereo unspecified),60.8*,-5.9,nt,nt,-4.8,nt
Cc1cc(-c2ccc(C)c(S(=O)(=O)NCc3cccc(Br)c3)c2)on1,37.9*,9.0,0.4,2.1,3.0,25.6
C/C(=N/NC(=O)c1ccccc1O)c1ccc(N2C(=O)C3CCCCC3C2=O)cc1 (stereo unspecified),13.2,-0.2,5.3,1.5,-2.6,0.4
CCN(CC(=O)Nc1ccc2c(c1)OCCO2)C(=O)CCc1ccc(OC)cc1,nt,nt,-0.4,-6.3,nt,-10.8
CCOC(=O)C1CCN(C(=O)c2ccc(C)o2)CC1,-3.1,-3.5,2.1,-2.9,-4.5,-3.5
O=C(CSc1nc(-c2ccccc2)c(-c2ccccc2)[nH]1)Nc1ccc2c(c1)OCO2,50.4*,5.2,6.1,-4.4,-15.7,-6.8
O=C1C(Cl)=C(N2CCN(c3ccccc3[N+](=O)[O-])CC2)C(=O)c2ccccc21,54.9*,-12.3,3.7,-4.5,-15.4,10.1
NC(Cc1ccc(F)cc1)c1csc(Nc2ccc(C(=O)c3ccccc3)cc2)n1 (stereo unspecified),nt,nt,51.7*,-8.0,nt,53.0*
COC(=O)c1c(C)[nH]c(C(=O)C(C)OC(=O)C2CC(=O)N(CCc3ccccc3)C2)c1C (stereo unspecified),8.6,-15.1,3.9,0.0,-18.4,-1.6
COc1ccc(CC(N)c2csc(NC(=O)Nc3ccc(F)cc3)n2)cc1 (stereo unspecified),nt,nt,12.7,-9.6,nt,24.9
Cc1ccc2cc(C)c3nnc(SCC(=O)c4cccs4)n3c2c1C,45.4*,-9.7,4.2,-0.8,-16.1,11.9
O=S1(=O)CCOC[C@H](CC2CCCCC2)N1Cc1ccccc1,27.3,-22.0,11.5,-6.5,-20.0,2.6
Cc1[nH]n(-c2ccccc2)c(=O)c1/C=N/NC(=O)c1ccc(O)cc1O,36.6*,-20.7,nt,nt,-11.1,nt
O=C1OC(/C(=C\Nc2ccccc2)[N+](=O)[O-])c2ccccc21 (stereo unspecified),11.4,-13.3,-0.1,-7.0,-4.2,-4.9
COc1ccc(N2CCN(C(=O)COC(=O)[C@@H](NC(=O)c3c(F)cccc3F)C(C)C)CC2)cc1,nt,nt,9.1,-3.5,nt,-26.6
O=C(CSc1nnc2ccccn12)Nc1ncc(Cl)cc1Cl,8.9,-6.0,6.8,-3.1,-9.8,-9.2
Cc1ccc(/C=N/n2c(-c3ccccc3)n[nH]c2=S)cc1,25.0,-1.7,-2.2,-12.2,-5.1,-29.6
SMILES,OX1R antag-1,OX1R antag-2,TAAR1 ag,GalR3 antagonist,CHO parental Ca,TAAR1 antagonist
COc1ccc([C@H]2N[C@]3(CCCN(Cc4ccccc4)C3=O)[C@H]3C(=O)N(C)C(=O)[C@@H]23)cc1,nt,nt,1.9,-6.2,nt,-6.2
Cc1ccc(S(=O)(=O)N2CCOCC2)cc1NC(=O)CNCc1ccc(Cl)cc1Cl,6.8,20.1,20.9,-5.6,-9.0,59.5*
CCN(Cc1ccccc1)Cc1nc(CCc2ccccc2)no1,2.9,-14.1,4.8,-6.4,-19.0,17.4
O=C(O)c1ccc([N+](=O)[O-])cc1,nt,nt,15.4,-0.7,nt,-15.3
COc1ccc(-c2cc3ccccc3n2CC(O)CNC(CO)(CO)CO)cc1 (stereo unspecified),-1.7,-16.6,3.2,-5.8,-14.3,-9.6
Cc1c(N2C(=O)c3cccc4cccc(c34)C2=O)cnn1C,51.2*,-19.3,-0.9,-5.4,-22.7,14.7
O=C1c2sc3nc4ccccc4n3c2C(=O)N1c1ccccc1Cl,64.0*,-25.2,10.1,-3.4,-29.1,14.8
CCn1c2ccccc2c(=O)c2ccccc21,66.5*,-9.7,2.3,-3.4,13.8,-7.3
COc1ccc(NC(=O)c2cc(-c3ccco3)nc3ccccc23)cn1,6.0,-6.6,9.5,-4.0,-16.6,29.9
Cc1sc2ncnc(N3CCN(S(=O)(=O)c4ccc(C(C)(C)C)cc4)CC3)c2c1C,11.3,36.7,2.2,-4.8,51.1*,-0.2
O=C(NCC(c1cccs1)N1CCOCC1)c1cc2ccccc2oc1=O (stereo unspecified),25.9*,3.2,2.9,2.7,-21.7,4.7
COc1ccc(C(=O)NCCn2ccc3ccccc32)cc1OC,1.7,-10.6,2.0,nt,-3.2,0.4
O=C(Nc1ccc(C(=O)N2CCOCC2)cc1)c1cc(-c2cccnc2)nc2ccc(Br)cc12,4.9,-9.8,19.7,2.1,-2.8,53.0*
O=C(NC1CCS(=O)(=O)C1)c1cnccn1 (stereo unspecified),9.4,0.4,0.7,0.1,-12.0,12.9
O=C(NCc1cccs1)c1ccc(CS(=O)Cc2ccc(Cl)cc2)o1 (stereo unspecified),nt,nt,1.8,-9.0,nt,-10.4
O=C(CSc1nc(Cc2ccccc2)nc2ccccc12)c1ccc2c(c1)OCCO2,41.4*,-21.7,5.2,-8.3,-0.1,8.0
Cn1c(=O)cc(SCC(=O)NCC2CCCO2)c2ccc(Cl)cc21 (stereo unspecified),-10.0,-7.3,2.7,-2.2,4.4,-12.8
O=C(Nc1ccc2c(c1)OCO2)C1CCCCC1,35.7,-14.4,3.3,-1.0,-9.8,-10.2
